# RGS4 pot: RGS4 potentiators or activators, primary screen, cell-based, HEK293 M3R inducible RGS4, calcium flux; carbachol calcium flux Fluo4; hits give low values; B-score at 10 µM; 310,000 tested, 0.92% active;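 active = B-score of the integrated calcium signal more than 4 SD below the library mean, with starting fluorescence not abnormally high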;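 also: negative B-score means reduced calcium response which marks RGS4 activation or potentiation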
#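 Assay system: HEK293 FlpIn-TREx cells, stable M3R, doxycycline-inducible RGS4 / Probe or stimulus: carbachol, ECmax concentration / Times: overnight RGS4 induction, 30 min dye load 37 °C, 20 min compound RT / Signal: kinetic calcium fluorescence imaging with Fluo4-AM dye, 2 µM / Measure: Agonist-evoked peak-minus-minimum fluorescence over baseline, integrated ratio, B score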
# MrgX1 allo act: positive allosteric modulators of MrgX1, primary screen, HEK293 cells, Fluo-4 calcium flux; FDSS; hits give high values; 310,000 tested, 0.63% active; B-score at 10 µM;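 active = plate-corrected calcium response at least 3 library SD above typical, normal starting fluorescence, not activating the receptor alone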;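 also: compound read alongside a low EC10 to EC30 dose of BAM8-22 agonist; peak minus trough fluorescence over baseline measured at the second addition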
# Target sequence (Q96LB2 whole entry, looked up): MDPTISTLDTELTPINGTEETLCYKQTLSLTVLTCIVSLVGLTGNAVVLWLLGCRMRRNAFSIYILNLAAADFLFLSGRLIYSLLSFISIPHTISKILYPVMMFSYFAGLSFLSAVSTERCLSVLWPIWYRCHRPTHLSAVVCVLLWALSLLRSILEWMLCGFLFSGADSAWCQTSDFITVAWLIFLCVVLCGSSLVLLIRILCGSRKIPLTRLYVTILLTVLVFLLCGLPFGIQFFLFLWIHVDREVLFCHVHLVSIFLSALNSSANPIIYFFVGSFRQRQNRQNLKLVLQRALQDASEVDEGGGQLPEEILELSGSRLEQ
# MrgX1 antagonist: antagonists of human MrgX1 receptor, primary screen, HEK293 cells, Fluo-4 calcium flux. B-score at 10 µM. 310,000 tested, 1.3% active. BAM8-22 antagonism; hits give low values. Mas-related G-protein coupled receptor member X1 (Homo sapiens), Q96LB2;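 active = calcium-response B-score plate-corrected more than 3 library SD below zero, starting fluorescence within 5 deviations, no agonist response on first addition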;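 also: peak minus trough fluorescence over baseline after final BAM8-22 challenge near maximal dose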
# RGS4 inh: RGS4 inhibitors, primary screen, cell-based, HEK293 M3R inducible RGS4, calcium flux; Regulator of G-protein signaling 4 (Homo sapiens), P49798; Fluo-4 calcium flux; hits give high values; triggered by carbachol at its EC20; B-score at 10 µM; 310,000 tested, 0.45% active; AID 463165, 2010;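 active = B-score, a plate-corrected calcium signal, over three deviations above library mean, with baseline fluorescence within five deviations of library mean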;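 also: RGS4 expression induced by doxycycline in cells with stable M3 receptor; B-score is computed from the integrated fluorescence ratio over baseline after carbachol; higher B-score means a larger calcium signal and so more RGS4 inhibition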
# Target sequence (P49798 whole entry, looked up): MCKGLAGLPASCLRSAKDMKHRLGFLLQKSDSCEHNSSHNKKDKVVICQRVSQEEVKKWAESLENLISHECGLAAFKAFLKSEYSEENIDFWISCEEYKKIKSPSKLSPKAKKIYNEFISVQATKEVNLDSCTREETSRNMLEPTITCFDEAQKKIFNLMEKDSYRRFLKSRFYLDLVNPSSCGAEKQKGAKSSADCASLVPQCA
# MrgX1 agonist: agonists of human MrgX1 receptor, primary screen, HEK293 cells, Fluo-4 calcium flux; Mas-related G-protein coupled receptor member X1 (Homo sapiens), Q96LB2; Fluo-4 calcium fluorescence, agonist mode; hits give high values; B-score at 10 µM; 310,000 tested, 0.44% active; AID 588627, 2011;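 active = calcium response B-score plate-corrected fluorescence ratio at least 3 library SD, with starting fluorescence B-score inside 5 SD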
#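 Assay system: stable human MrgX1 HEK293 cell line. Quantity: 15,000 cells per well. Schedule: cells plated overnight, dye loaded 0.5 h 37 °C, 0.5 h room temperature. Detection: Fluo-4 NW calcium-flux fluorescence, kinetic read. Read-out basis: peak-minus-minimum fluorescence over baseline, converted to B scores. Control set: positive and negative control wells on each plate.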
# MrgX1 ant reconf: MrgX1 receptor antagonists, duplicate retest, confirmation, HEK293 cells, Fluo-4 calcium flux | BAM8-22 calcium flux; hits give low values | AID 602420, 2012 | shares compounds with MrgX1 antagonist | 2,300 tested, 19% active | remaining BAM8-22 calcium response % of control (hits give low values), % at 10 µM;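 active = remaining agonist calcium response no higher than 100% minus 3 SD of agonist-only control wells, with starting fluorescence near control levels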;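 also: agonist BAM8-22 given at a near maximal EC90 to ECmax level; peak minus minimum fluorescence divided by baseline after agonist addition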
# HEK293 Ca flux: nonspecific calcium signal in parental HEK293, confirmation, counter-screen for MrgX1 antagonist project, parental HEK293 cells, Fluo-4 calcium flux; fluorescence ratio F(max-min)/F0 at 10 µM; Fluo-4 calcium fluorescence, FDSS; shares compounds with MrgX1 antagonist; 4,000 tested, 2% active;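 active = duplicate-averaged calcium fluorescence ratio at least three times the standard deviation of buffer wells, a nonspecific response in parental cells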
# HEK293 Ca counter: calcium response in parental HEK293 cells, primary screen, counter-screen for MrgX1 allosteric activator project, cell-based, Fluo-4 calcium flux, duplicate. shares compounds with MrgX1 antagonist. Fluo-4 fluorescence ratio; hits give high values. fluorescence ratio F(max-min)/F0 at 10 µM. 4,000 tested, 0.4% active;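 active = calcium fluorescence ratio, averaged over duplicates, at least 3 SD of the buffer-well ratio, meaning a nonspecific response in receptor-free cells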;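 also: untransfected parental HEK293 lacking MrgX1 used as counterscreen for MrgX1 allosteric activators; fluorescence change taken during the second addition on a kinetic imager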
# HEK293 Ca cntr2: calcium response in parental HEK293 cells, primary screen, counter-screen for MrgX1 agonist project, cell-based, Fluo-4 calcium flux, duplicate, agonist mode; shares compounds with MrgX1 antagonist; Fluo-4 calcium fluorescence (FDSS); hits give high values; fluorescence ratio F(max-min)/F0 at 10 µM; 4,000 tested, 8.7% active;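 active = calcium fluorescence ratio at least three times the spread of buffer wells, meaning a non-specific response in parental cells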
# The depositor's hits bear a star; i = inactive; . = no result shown. Most compounds without a hit are left out; they make up all but 3.5% or so of the library.
SMILES,RGS4 pot,MrgX1 allo act,MrgX1 antagonist,RGS4 inh,MrgX1 agonist,MrgX1 ant reconf,HEK293 Ca flux,HEK293 Ca counter,HEK293 Ca cntr2
O=C(c1ccc(Cn2c(=O)[nH]c3ccccc3c2=O)cc1)N1CCN(c2ccccn2)CC1,i,i,i,i,i,.,.,.,.
CC(C)c1nc2c(c(=O)c3ccccc3n2C)c(=O)n1-c1ccc(F)cc1,i,i,i,i,i,.,.,.,.
CCOC(=O)CC(=O)CSc1nc(CC)c(C)cc1C#N,i,i,i,i,i,.,.,.,.
CN1CCOCCOCCN(C)C1=O,i,i,-4.6*,i,i,i,i,i,i
CCN1C(=O)CC(C(=O)OC)=C1C,i,i,i,i,i,.,.,.,.
CN(Cc1ccccc1)C(=O)c1ccc(NC(=O)c2ccccc2)cc1,i,i,-5.5*,i,i,i,i,i,i
CC(=O)Nc1ccc(/C=C2\Sc3ccccc3C2=O)cc1,i,i,i,i,i,.,.,.,.
COc1cccc(NC(=O)Nc2ccc3c(c2)N(C)C(=O)CS3)c1,i,i,-7.3*,i,i,42%*,i,i,i
CC(C)n1c(NCc2cc(Cl)ccc2O)nc2ccccc21,i,i,-7.1*,i,i,i,i,i,i
Cc1ccc(C(=O)C2=C(O)C(=O)N(Cc3cccnc3)C2c2ccc(Br)cc2)o1 (stereo not drawn),i,i,-11*,i,i,i,i,i,i
C=CCNC(=O)c1ccc(-n2cccc2)cc1,i,i,-8*,i,i,i,i,i,i
NS(=O)(=O)c1ccc(-n2nncc2C23CC4CC(CC(C4)C2)C3)cc1,i,i,-7.3*,i,i,i,i,i,i
O=C(Cn1ccc([N+](=O)[O-])n1)NCc1nc2ccccc2[nH]1,i,i,i,i,i,.,.,.,.
CCN(c1ccccc1)S(=O)(=O)c1ccc(Cl)c(NC(=O)COC(=O)C2CC2C)c1 (stereo not drawn),i,i,i,i,i,.,.,.,.
COC(=O)c1c(NC(=O)CSc2ccccc2N)sc(C)c1C,i,i,-4.7*,i,i,i,i,i,i
CN(C)C(=O)CN1CCN(C(=O)CCl)CC1,i,i,i,i,i,.,.,.,.
COC(=O)c1c(NC(=O)CC2SC(N)=NC2=O)sc2c1CCCC2 (stereo not drawn),i,i,i,i,i,.,.,.,.
CCCCC1=CC2=C(c3ccco3)C(=O)C(C)(OC(=O)c3ccc(OC)cc3)C(=O)C2=CN1Cc1ccc2c(c1)OCO2 (stereo not drawn),i,i,i,i,i,.,.,.,.
CC1CCN(C(=O)c2[nH]cnc2C(=O)N[C@@H](Cc2ccccc2)C(=O)OC(C)(C)C)CC1,i,i,-7*,i,i,i,i,i,i
COc1ccc(C(=O)Nc2nc(C)cc(C)n2)cc1[N+](=O)[O-],i,i,i,i,i,.,.,.,.
